Assay results: ChEMBL document CHEMBL1146638, “Chemical basis for the biological activity of imexon and related cyanoaziridines” (J Med Chem, 2004)
Several values for one entry are separate records, joined by “and”; a condition that tells them apart may be missing. Identical values can stand only once.

Columns and labels:
L1210 [1] = test: Cytotoxicity against sensitive L1210 murine leukemia cells by MTT assay; assay type: functional, cell-based, Mus musculus
Method in brief: (§1)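 Murine L1210 leukemia cells, drug-sensitive and multidrug-resistant (MDR) sublines, tested in culture. Viability read by MTT assay. Values reported as IC50 in µM.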

L1210 [2] = test: Cytotoxicity against multidrug resistant (MDR) L1210 murine leukemia cells by MTT assay; assay type: functional, cell-based, Mus musculus; method in brief: as §1
RPMI-8226 = test: Cytotoxicity against sensitive human myeloma 8226/S cells by MTT assay

SMILES	IC50 (L1210 [1]; l1210) [µM]	IC50 (L1210 [2]; l1210)	IC50 (L1210 [1]; Mus musculus, L1210) [µM]	IC50 (RPMI-8226) [µM]	IC50 (L1210 [2]; Mus musculus, L1210) [µM]
N#CC1CN1C(=O)Nc1ccccc1 (stereo not drawn)	38.4	41.2 µM	–	–	–
N#CC1CN1C(N)=O (stereo not drawn)	–	–	> 500	> 500	> 500
CC(=O)NC(CSCC1NC(=O)NC1=O)C(=O)O (stereo not drawn)	–	–	73.7	56.3	116
NC(=O)N1CC1C1=NC(C(=O)O)CS1 (stereo not drawn)	–	–	> 500	–	> 500
O=C(Nc1ccccc1)N1CC1	–	5.8 µM and 28.4 µM	–	–	–
N#CC1CN1 (stereo not drawn)	–	–	> 500	–	> 500
CNC(=O)N1CC1C1=NC(C(=O)O)CS1 (stereo not drawn)	–	–	> 500	–	> 500
CNC(=O)N1CC1C#N (stereo not drawn)	–	–	25.1	15.5	36.7
O=C(O)C1CSC(C2CN2)=N1 (stereo not drawn)	–	–	> 500	–	> 500
C[N+](C)(C)C(CSCC(C#N)NC(=O)Nc1ccccc1)C(=O)[O-] (stereo not drawn)	–	–	73.9	44.9	> 500
